Sampled rows, rich in hits. Any-hit rate of the full collection: about 9.3%.
PostGolgi ctrl = growth inhibition of yeast control strain, primary screen, counter-screen for post-Golgi transport modulator project | efflux-deficient yeast background strain, growth absorbance A615, 16 h | inhibition, % at 10 µM | 98,000 tested, 5% active
hDAT+cocaine = changed hDAT dopamine uptake under cocaine IC80, either direction, primary screen, cocaine antagonist project, cell-based, LLC-PK1 hDAT, [14C]-dopamine uptake, MLSMR; Sodium-dependent dopamine transporter (Homo sapiens), Q01959; LLC-PK1 hDAT cells, [14C]-dopamine uptake with cocaine IC80; actives deviate in either direction; B-score at 10 µM; 110,000 tested, 1.3% active; AID 449768, 2010;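 active means Z score or B-score, a plate-position-corrected score, falls beyond the plate's 99.7% confidence bounds, in either direction; inactive means both scores lie inside the 99.7% bounds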;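 further: scored against the spread of the other compound wells on the same plate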
Target sequence (Q01959 whole entry, looked up): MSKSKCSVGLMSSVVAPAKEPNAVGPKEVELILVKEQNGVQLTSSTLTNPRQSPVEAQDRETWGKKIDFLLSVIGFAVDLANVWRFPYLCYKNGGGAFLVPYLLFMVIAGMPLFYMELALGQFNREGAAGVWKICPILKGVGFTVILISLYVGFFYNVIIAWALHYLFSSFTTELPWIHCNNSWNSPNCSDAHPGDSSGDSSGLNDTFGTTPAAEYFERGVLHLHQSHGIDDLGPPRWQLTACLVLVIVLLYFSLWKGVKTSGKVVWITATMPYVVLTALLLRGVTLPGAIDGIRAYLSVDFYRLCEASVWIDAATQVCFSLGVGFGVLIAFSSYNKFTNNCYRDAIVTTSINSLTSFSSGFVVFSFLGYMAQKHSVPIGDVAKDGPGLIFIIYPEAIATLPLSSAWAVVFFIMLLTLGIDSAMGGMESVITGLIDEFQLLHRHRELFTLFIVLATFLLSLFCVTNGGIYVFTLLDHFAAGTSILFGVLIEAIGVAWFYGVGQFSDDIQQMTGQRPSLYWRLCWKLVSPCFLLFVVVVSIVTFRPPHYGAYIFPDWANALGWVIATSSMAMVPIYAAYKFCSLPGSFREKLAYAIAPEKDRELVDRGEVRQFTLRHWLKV
Ecoli WT expand = growth inhibitors of wild-type E. coli, primary screen, strain BW25113, expanded library, OD600. OD600 absorbance. growth inhibition, % at 100 µM. 98,000 tested, 0.15% active. AID 710, 2007;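 active means growth inhibition above about 50% at one test dose, limit read from the data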;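 further: growth measured after 20 h incubation at 37 °C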
tolC growth inh = growth inhibitors of E. coli tolC mutant, primary screen, strain BW25113 ΔtolC::kan, 384-well | OD615 | growth inhibition, % at 10 µM (by protocol) | 65,000 tested, 2.2% active;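 active means growth inhibition at or above a cutoff equal to the mean over every tested compound plus 3 SD, cut at about 60% in these data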;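 further: growth measured after 20 h incubation at 37 °C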
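Doses: one dose of 10 µM final / Material: E. coli BW25113 ΔtolC::kan, tolC deletion mutant strain / Buffer or medium: LB with kanamycin 50 µg/mL / Evaluation: percent growth inhibition / Detection: optical density read at 615 nm / Incubation: 37 °C, 20 h exposure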
D1 allo mod = D1 CRE-luciferase signal change, two-sided – cell-based, HEK293 D1, dopamine EC30, D1 allosteric modulator project, primary screen; AID 641, 2007; D(1A) dopamine receptor (Homo sapiens), P21728; dopamine EC30 potentiation; actives deviate in either direction; 58,000 tested, 5.9% active; B-score at 10 µM;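 active means luminescence count or its row- and column-corrected plate score outside the 99.7% band of the plate's sample wells, on either side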
PostGolgi yeast = phenotypic screen on post-Golgi transport, primary screen; post-Golgi transport phenotypic cell assay; inhibition, % at 10 µM; 98,000 tested, 0.9% active; AID 739, 2007;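 further: yeast cells grown in 1536-well plates; yeast grown about 18 h at 30C before absorbance read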
Starred values were filed as active, the others as inactive. Unless noted, no stated cut-off is given here; in the data, active means inhibition above about 30%; inactive means the rest.

Results for CC(C)c1ccc(OCC(O)CN2CCN(c3ccccc3)CC2)cc1 (configuration not stated) ?
PostGolgi ctrl: 63*; hDAT+cocaine: 0.065; Ecoli WT expand: 0; tolC growth inh: 54; D1 allo mod: -4.5*; PostGolgi yeast: 51*

What do the screens show for `Cc1nn(-c2ccccc2)c(C)c1C(=O)OCC(=O)N1CCN(S(=O)(=O)c2ccccc2)CC1`?
PostGolgi ctrl: 96*; hDAT+cocaine: -0.011; Ecoli WT expand: -9; tolC growth inh: 1; D1 allo mod: 0.065; PostGolgi yeast: 30

What do the screens show for `O=C(O)CCCC(=O)Nc1ccc(C(=O)NCc2cccnc2)cc1`?
PostGolgi ctrl: 36*; Ecoli WT expand: 4; tolC growth inh: -11; D1 allo mod: -0.78; PostGolgi yeast: -15

What do the screens show for `O=c1c2cc3c(cc2[nH]c(=S)n1Cc1ccco1)OCO3`?
PostGolgi ctrl: 0; Ecoli WT expand: -1; tolC growth inh: -1; D1 allo mod: -0.14; PostGolgi yeast: -2

How did C/C(N)=C(/C#N)C(=O)CSc1nnc(Nc2c(C)cccc2C)s1 do in these assays?
PostGolgi ctrl: 8; hDAT+cocaine: 0.77; Ecoli WT expand: -3; tolC growth inh: 21; D1 allo mod: 0.42; PostGolgi yeast: 2

What do the screens show for `CC(C)c1ccc(C2CC(=O)c3cnc(N4CCc5ccccc5C4)nc3C2)cc1` (configuration not stated)?
PostGolgi ctrl: 11; hDAT+cocaine: -1.4; Ecoli WT expand: -15; PostGolgi yeast: -5

Results for CSCC[C@H](NC(=O)C1CCN(S(=O)(=O)c2ccc(C)cc2)CC1)C(=O)NCC1CCCO1 (some centres not stated) ?
PostGolgi ctrl: 2; hDAT+cocaine: -0.54; Ecoli WT expand: -7; tolC growth inh: -16; D1 allo mod: 0.1; PostGolgi yeast: -4

How did CC1CCN(C(=O)Cn2c(=O)n(CCc3ccccc3)c(=O)c3ccccc32)CC1 do in these assays?
PostGolgi ctrl: 43*; hDAT+cocaine: -0.46; Ecoli WT expand: -3; tolC growth inh: 0; PostGolgi yeast: 21

How did CCCc1cc(O)c2c(C)cc(=O)oc2c1 do in these assays?
hDAT+cocaine: -0.014

What do the screens show for `COc1ccc(C(=O)Nc2nnc(-c3ccccc3)o2)cc1OC`?
PostGolgi ctrl: 17; hDAT+cocaine: 2.4; Ecoli WT expand: -6; tolC growth inh: 36; D1 allo mod: 0.027; PostGolgi yeast: 0

Results for Cn1c(=O)c2cn(Cc3ccc(Cl)cc3)cc2n(C)c1=O ?
PostGolgi ctrl: 10; hDAT+cocaine: 0.41; Ecoli WT expand: 0; tolC growth inh: -4; D1 allo mod: 2; PostGolgi yeast: 1

Results for NC(=O)c1sc2nc(-c3ccco3)ccc2c1N ?
PostGolgi ctrl: -6; hDAT+cocaine: -0.15; Ecoli WT expand: 12; PostGolgi yeast: 0

How did Cc1cccc(-n2ncc3c(N4CCC(C)CC4)ncnc32)c1 do in these assays?
PostGolgi ctrl: 45*; hDAT+cocaine: 0.11; Ecoli WT expand: -2; tolC growth inh: 94*; D1 allo mod: -4.3*; PostGolgi yeast: 44*

What do the screens show for `C/C(CC(=O)Nc1cccc2c1CCCC2)=N\NC(=O)c1ccccc1N`?
PostGolgi ctrl: 32*; hDAT+cocaine: 1.1; Ecoli WT expand: -1; PostGolgi yeast: 17

What do the screens show for `CCN(CCNC(=O)C1CCN(Cc2nc(-c3cccc(Cl)c3)oc2C)CC1)c1ccccc1`?
PostGolgi ctrl: 25; hDAT+cocaine: 0.47; Ecoli WT expand: 9; tolC growth inh: 65*; D1 allo mod: -1.6; PostGolgi yeast: -1

What do the screens show for `O=C(O)c1ccc(NS(=O)(=O)c2ccc3c(c2)OCCO3)cc1`?
PostGolgi ctrl: -6; hDAT+cocaine: -0.69; Ecoli WT expand: 7; tolC growth inh: -9; D1 allo mod: 0.37; PostGolgi yeast: -6

Results for Cc1cccc(N2CCN(C(=O)c3cccc(N4C(=O)C5CC=CC(C)C5C4=O)c3)CC2)c1C (configuration not stated) ?
PostGolgi ctrl: 22; hDAT+cocaine: 0.99; Ecoli WT expand: -13; PostGolgi yeast: -13

What do the screens show for `O=S(=O)(NCc1csc(-c2ccccc2)n1)c1ccc(Cl)s1`?
PostGolgi ctrl: 33*; Ecoli WT expand: -1; tolC growth inh: 46; D1 allo mod: -0.23; PostGolgi yeast: 3

What do the screens show for `O=C(COc1ccc(Cl)cc1Cl)N1CCCN(C(=O)COc2ccc(Cl)cc2Cl)CC1`?
PostGolgi ctrl: 75*; hDAT+cocaine: 1.4; Ecoli WT expand: -10; PostGolgi yeast: -5

How did Cc1ccc(-n2c(Cc3cccn3C)nnc2SCC(=O)N2CCc3ccccc32)cc1 do in these assays?
PostGolgi ctrl: 45*; hDAT+cocaine: 1.4; Ecoli WT expand: -1; tolC growth inh: 32; D1 allo mod: 1.4; PostGolgi yeast: 7

Results for CCOC(=O)C1(c2nc(N)cs2)COC(=O)C1 (configuration not stated) ?
PostGolgi ctrl: 7; hDAT+cocaine: -0.32; Ecoli WT expand: 0; tolC growth inh: 8; PostGolgi yeast: -1

How did N=c1c2c(-c3ccccc3)c(-c3ccccc3)n(Cc3ccccc3)c2ncn1CCCn1ccnc1 do in these assays?
PostGolgi ctrl: 77*; hDAT+cocaine: 1.7; Ecoli WT expand: 28; tolC growth inh: 23; PostGolgi yeast: 95*

How did CCCOc1ccc(C(=O)NCc2cccnc2)cc1 do in these assays?
PostGolgi ctrl: 32*; hDAT+cocaine: -0.12; Ecoli WT expand: -1; tolC growth inh: -6; D1 allo mod: -0.88; PostGolgi yeast: 6

Results for Cn1nc(-c2ccc(Cl)cc2)c2cc(C(=O)N3CCN(c4ccccn4)CC3)sc21 ?
PostGolgi ctrl: 52*; hDAT+cocaine: 1.8; Ecoli WT expand: -11; tolC growth inh: 20; D1 allo mod: -0.28; PostGolgi yeast: -5

How did COCCNC(=O)CN1CCC(NC(=O)C(C)(C)C)CC1 do in these assays?
PostGolgi ctrl: 13; hDAT+cocaine: 1.1; Ecoli WT expand: -5; PostGolgi yeast: 37*

What do the screens show for `COc1ccccc1N1CCN(CCC(=O)Nc2ccc3c(c2)OCO3)CC1`?
PostGolgi ctrl: 0; hDAT+cocaine: -0.78; Ecoli WT expand: 0; tolC growth inh: -8; D1 allo mod: -2.2*; PostGolgi yeast: -5

How did C=CCOc1c(CNc2nccs2)cccc1OCC do in these assays?
PostGolgi ctrl: 23; hDAT+cocaine: -1.3; Ecoli WT expand: 11; tolC growth inh: 21; D1 allo mod: -0.96; PostGolgi yeast: 33*

Results for CCCCNC(=O)c1onc(CCl)c1C(=O)OC ?
PostGolgi ctrl: -13; hDAT+cocaine: 0.8; Ecoli WT expand: 4; PostGolgi yeast: -5
